For test [1], the system named is HuT78. Kind of test: Giant-cell formation between persistently HIV-2 infected HUT-78 cells and uninfected MOLT-4 cells. It counts as functional, cell-based. An outline of the steps: (§1)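 MOLT-4 cells were co-cultured with an equal number of HUT-78 cells persistently infected with HIV-1 IIIB or HIV-2 ROD, with varying compound concentrations. Syncytia were counted by flow cytofluorography after 24 h. EC50 is the concentration giving 50% protection against giant-cell formation.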

Test [2] is described as follows: In vitro anticoagulant activity determined by clotting test of activated partial thromboplastin time (APTT) on a pool of human plasma. The test is classed as functional. In outline:
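Activated partial thromboplastin time clotting test on pooled human plasma, run on an automatic coagulometer. Activities were calculated according to the European Pharmacopoeia.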

The subject of test [3] is MT4. The experiment in a line: Selectivity index for CC50 (cytotoxic concentration based on the reduction of the viability of mock-infected MT-4 cells) to that of EC50 against HIV-1. It counts as functional. An outline of the steps: (§2)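 MT-4 cells at 3 × 10^5 cells/mL were infected with HIV-1 IIIB or HIV-2 ROD at 100 CCID50/mL, or mock-infected, alongside serial compound dilutions. Viability was read by MTT after 5 days at 37 °C. CC50 comes from mock-infected cells and EC50 from protection against cytopathicity. Index = CC50/EC50.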

For test [4], the system named is MT4. The experiment in a line: Effective concentration to achieve 50% protection of MT-4 cells against the cytopathic effect of HIV-2. It counts as functional, cell-based.
Test [5] relates to MT4. The experiment in a line: Effective concentration to achieve 50% protection of MT-4 cells against the cytopathic effect of HIV-1. The test is classed as functional, cell-based.
Test [6] deals with MT4. Kind of test: Selectivity index for CC50 (cytotoxic concentration based on reduction of viability of mock-infected MT-4 cells) to that of EC50 against HIV-2. It counts as functional. An outline of the steps:
as §2

For test [7], the system named is HuT78. Kind of test: Giant-cell formation between persistently HIV-1 infected HUT-78 cells and uninfected MOLT-4 cells. The test is classed as functional, cell-based. An outline of the steps: as §1
Setting [8] is: Homo sapiens, HuT78, read-out: EC50.
The mark [9] stands for this setting: Homo sapiens, MT4, read-out: EC50.

Structures are written as SMILES.

`CCCCOC(=O)/C=C(\CO)OC1OC(COS(=O)(=O)[O-])C(OC2OC(C(=O)OCCCC)C(OC3OC(COS(=O)(=O)[O-])C(OC4OC(C(=O)OCCCC)C(OC5OC(COS(=O)(=O)[O-])C(O)C(O)C5NC(C)=O)C(O)C4OS(=O)(=O)[O-])C(O)C3NC(C)=O)C(O)C2OS(=O)(=O)[O-])C(O)C1NC(C)=O.[Na+].[Na+].[Na+].[Na+].[Na+]` (centres undefined): the EC50 in test [1] (setting [8]) worked out at 20 µg/mL; in test [4] (setting [9]) it was 2.5 µg/mL; in test [5] (setting [9]), 6.5 µg/mL; in test [7] (setting [8]), 100 µg/mL. Besides, the APTT in test [2] is recorded as 1.2 IU mg-1. For the same compound, the Selectivity index was above 77 in test [3] and above 200 in test [6].
For the compound `CC(=O)NC1C(OC2C(C(=O)[O-])OC(OC3C(COS(=O)(=O)[O-])OC(OC4C(C(=O)[O-])OC(OC5C(COS(=O)(=O)[O-])OC(O/C(=C/C(=O)[O-])CO)C(NC(C)=O)C5O)C(OS(=O)(=O)[O-])C4O)C(NC(C)=O)C3O)C(OS(=O)(=O)[O-])C2O)OC(COS(=O)(=O)[O-])C(O)C1O.[Na+].[Na+].[Na+].[Na+].[Na+].[Na+].[Na+].[Na+]` (centres undefined), the EC50 in test [1] (setting [8]) amounted to 60 µg/mL; in test [4] (setting [9]), 2.7 µg/mL; in test [5] (setting [9]) it was 4.1 µg/mL; in test [7] (setting [8]), 500 µg/mL. The APTT in test [2] turned out to be 2.4 IU mg-1. Moreover, the Selectivity index in test [3] was above 122; in test [6] it was above 185.
`CCCC(=O)OC/C(=C\C(=O)[O-])OC1OC(COS(=O)(=O)[O-])C(OC2OC(C(=O)[O-])C(OC3OC(COS(=O)(=O)[O-])C(OC4OC(C(=O)[O-])C(OC5OC(COS(=O)(=O)[O-])C(O)C(OC(=O)CCC)C5NC(C)=O)C(OC(=O)CCC)C4OS(=O)(=O)[O-])C(OC(=O)CCC)C3NC(C)=O)C(OC(=O)CCC)C2OS(=O)(=O)[O-])C(OC(=O)CCC)C1NC(C)=O.[Na+].[Na+].[Na+].[Na+].[Na+].[Na+].[Na+].[Na+]` (centres undefined): the EC50 in test [1] (setting [8]) is 20 µg/mL; in test [4] (setting [9]) it was 1.2 µg/mL; in test [5] (setting [9]), 0.5 µg/mL; in test [7] (setting [8]) it was 15 µg/mL. For the same compound, the APTT in test [2] is given as 6 IU mg-1. Further, the Selectivity index is recorded as above 1000 in test [3] and above 417 in test [6].
Turning to `C/C=C\COC(=O)/C=C(\CO)OC1OC(COS(=O)(=O)[O-])C(OC2OC(C(=O)OC/C=C/C)C(OC3OC(COS(=O)(=O)[O-])C(OC4OC(C(=O)OC/C=C/C)C(OC5OC(COS(=O)(=O)[O-])C(O)C(O)C5NS(=O)(=O)[O-])C(O)C4OS(=O)(=O)[O-])C(O)C3NS(=O)(=O)[O-])C(O)C2OS(=O)(=O)[O-])C(O)C1NS(=O)(=O)[O-].[Na+].[Na+].[Na+].[Na+].[Na+].[Na+].[Na+].[Na+]` (centres undefined), the EC50 is 1 µg/mL in test [1] (setting [8]), 1.3 µg/mL in test [4] (setting [9]), 0.1 µg/mL in test [5] (setting [9]) and 10 µg/mL in test [7] (setting [8]). Further, in test [2], the APTT worked out at 3 IU mg-1. For the same compound, the Selectivity index in test [3] was above 5000; in test [6] it was above 384.
In the case of `C=CCOC(=O)/C=C(\CO)OC1OC(COS(=O)(=O)[O-])C(OC2OC(C(=O)OCC=C)C(OC3OC(COS(=O)(=O)[O-])C(OC4OC(C(=O)OCC=C)C(OC5OC(COS(=O)(=O)[O-])C(O)C(O)C5NS(=O)(=O)[O-])C(O)C4OS(=O)(=O)[O-])C(O)C3NS(=O)(=O)[O-])C(O)C2OS(=O)(=O)[O-])C(O)C1NS(=O)(=O)[O-].[Na+].[Na+].[Na+].[Na+].[Na+].[Na+].[Na+].[Na+]` (centres undefined), the EC50 in test [1] (setting [8]) is 3 µg/mL; in test [4] (setting [9]), 1 µg/mL; in test [5] (setting [9]) it was 0.2 µg/mL; in test [7] (setting [8]) it was 100 µg/mL. The compound further returned an APTT in test [2] of 2 IU mg-1. The Selectivity index in test [3] was above 2500; in test [6], above 500.
Take `C=CCCOC(=O)/C=C(\CO)OC1OC(COS(=O)(=O)[O-])C(OC2OC(C(=O)OCCC=C)C(OC3OC(COS(=O)(=O)[O-])C(OC4OC(C(=O)OCCC=C)C(OC5OC(COS(=O)(=O)[O-])C(O)C(O)C5NS(=O)(=O)[O-])C(O)C4OS(=O)(=O)[O-])C(O)C3NS(=O)(=O)[O-])C(O)C2OS(=O)(=O)[O-])C(O)C1NS(=O)(=O)[O-].[Na+].[Na+].[Na+].[Na+].[Na+].[Na+].[Na+].[Na+]` (centres undefined): the EC50 worked out at 2 µg/mL in test [1] (setting [8]), 2.4 µg/mL in test [4] (setting [9]), 0.6 µg/mL in test [5] (setting [9]) and 90 µg/mL in test [7] (setting [8]). Also, the APTT in test [2] worked out at 3 IU mg-1. For the same compound, the Selectivity index in test [3] was above 833; in test [6], above 208.
For `O=C(/C=C(\CO)OC1OC(COS(=O)(=O)[O-])C(OC2OC(C(=O)OCc3ccccc3)C(OC3OC(COS(=O)(=O)[O-])C(OC4OC(C(=O)OCc5ccccc5)C(OC5OC(COS(=O)(=O)[O-])C(O)C(O)C5NS(=O)(=O)[O-])C(O)C4OS(=O)(=O)[O-])C(O)C3NS(=O)(=O)[O-])C(O)C2OS(=O)(=O)[O-])C(O)C1NS(=O)(=O)[O-])OCc1ccccc1.[Na+].[Na+].[Na+].[Na+].[Na+].[Na+].[Na+].[Na+]` (centres undefined), the EC50 in test [1] (setting [8]) is 2 µg/mL; in test [4] (setting [9]) it was 0.4 µg/mL; in test [5] (setting [9]), 0.33 µg/mL; in test [7] (setting [8]) it was 1 µg/mL. In test [2], this compound returned an APTT of 4 IU mg-1. For the same compound, the Selectivity index in test [3] is above 1515; in test [6], above 1250.
Take `CCCCOC(=O)/C=C(\COC(=O)CCC)OC1OC(COS(=O)(=O)[O-])C(OC2OC(C(=O)OCCCC)C(OC3OC(COS(=O)(=O)[O-])C(OC4OC(C(=O)OCCCC)C(OC5OC(COS(=O)(=O)[O-])C(O)C(OC(=O)CCC)C5NS(=O)(=O)[O-])C(OC(=O)CCC)C4OS(=O)(=O)[O-])C(OC(=O)CCC)C3NS(=O)(=O)[O-])C(OC(=O)CCC)C2OS(=O)(=O)[O-])C(OC(=O)CCC)C1NS(=O)(=O)[O-].[Na+].[Na+].[Na+].[Na+].[Na+].[Na+].[Na+].[Na+]` (centres undefined): the EC50 in test [1] (setting [8]) is 4 µg/mL; in test [4] (setting [9]) it was 0.27 µg/mL; in test [5] (setting [9]), 0.28 µg/mL; in test [7] (setting [8]), 4 µg/mL. Also, in test [2], the APTT turned out to be 5 IU mg-1. In addition, the Selectivity index in test [3] is reported as above 1785; in test [6], above 1850.
For `COc1ccc(COC(=O)/C=C(\CO)OC2OC(COS(=O)(=O)[O-])C(OC3OC(C(=O)OCc4ccc(OC)cc4)C(OC4OC(COS(=O)(=O)[O-])C(OC5OC(C(=O)OCc6ccc(OC)cc6)C(OC6OC(COS(=O)(=O)[O-])C(O)C(O)C6NS(=O)(=O)[O-])C(O)C5OS(=O)(=O)[O-])C(O)C4NS(=O)(=O)[O-])C(O)C3OS(=O)(=O)[O-])C(O)C2NS(=O)(=O)[O-])cc1.[Na+].[Na+].[Na+].[Na+].[Na+].[Na+].[Na+].[Na+]` (centres undefined), the half-maximal effective concentration (EC50) in test [1] (setting [8]) is above 100 µg/mL; in test [4] (setting [9]) it was 4.3 µg/mL; in test [5] (setting [9]), 0.1 µg/mL; in test [7] (setting [8]), above 100 µg/mL. This compound returned an APTT in test [2] of 4 IU mg-1. For the same compound, the values for the Selectivity index in test [3] and in test [6] were above 5000 and above 119, respectively.
As for `O=C([O-])/C=C(\CO)OC1OC(COS(=O)(=O)[O-])C(OC2OC(C(=O)[O-])C(OC3OC(COS(=O)(=O)[O-])C(OC4OC(C(=O)[O-])C(OC5OC(COS(=O)(=O)[O-])C(O)C(O)C5NS(=O)(=O)[O-])C(O)C4OS(=O)(=O)[O-])C(O)C3NS(=O)(=O)[O-])C(O)C2OS(=O)(=O)[O-])C(O)C1NS(=O)(=O)[O-].[Na+].[Na+].[Na+].[Na+].[Na+].[Na+].[Na+].[Na+].[Na+].[Na+].[Na+]` (stereo in doubt; 3a), the EC50 is above 200 µg/mL in test [1] (setting [8]), 77 µg/mL in test [4] (mt4), 0.52 µg/mL in test [5] (mt4) and above 200 µg/mL in test [7] (hut78). Besides, the APTT in test [2] was 5 IU mg-1. Further, the Selectivity index is on record as above 961 in test [3] and 318 in test [6].
As to `CCCCCC(=O)OC/C(=C\C(=O)[O-])OC1OC(COS(=O)(=O)[O-])C(OC2OC(C(=O)[O-])C(OC3OC(COS(=O)(=O)[O-])C(OC4OC(C(=O)[O-])C(OC5OC(CS(=O)(=O)[O-])C(O)C(OC(=O)CCCCC)C5NS(=O)(=O)[O-])C(OC(=O)CCCCC)C4OS(=O)(=O)[O-])C(OC(=O)CCCCC)C3NS(=O)(=O)[O-])C(OC(=O)CCCCC)C2OS(=O)(=O)[O-])C(OC(=O)CCCCC)C1NS(=O)(=O)[O-].[Na+].[Na+].[Na+].[Na+].[Na+].[Na+].[Na+].[Na+].[Na+].[Na+].[Na+]` (stereo in doubt; 3f), the EC50 came to 100 µg/mL in test [1] (hut78), 1 µg/mL in test [4] (mt4), 0.2 µg/mL in test [5] (mt4) and 7 µg/mL in test [7] (hut78). The APTT in test [2] was 4 IU mg-1. Besides, the Selectivity index in test [3] is given as above 2500; in test [6] it was above 500.
Regarding `CCCCCC(=O)OC/C(=C\C(=O)[O-])OC1OC(COS(=O)(=O)[O-])C(OC2OC(C(=O)[O-])C(OC3OC(COS(=O)(=O)[O-])C(OC4OC(C(=O)[O-])C(OC5OC(CS(=O)(=O)[O-])C(O)C(OC(=O)CCCCC)C5NS(=O)(=O)[O-])C(OC(=O)CCCCC)C4OS(=O)(=O)[O-])C(OC(=O)CCCCC)C3NS(=O)(=O)[O-])C(OC(=O)CCCCC)C2OS(=O)(=O)[O-])C(OC(=O)CCCCC)C1NS(=O)(=O)[O-].[Na+].[Na+].[Na+].[Na+].[Na+].[Na+].[Na+].[Na+].[Na+].[Na+].[Na+]` (stereo in doubt; 3h), the EC50 amounted to 50 µg/mL in test [1] (hut78), 0.4 µg/mL in test [4] (mt4), 0.1 µg/mL in test [5] (mt4) and 3 µg/mL in test [7] (hut78). In test [2], this compound displayed an APTT of 6 IU mg-1. Besides, the Selectivity index in test [3] was above 5000; in test [6], above 1250.
